{"source": "ChEMBL document CHEMBL5705901", "about": "“Exploiting selective BCL-2 family inhibitors to dissect cell survival dependencies and define improved strategies for cancer therapy” (Sci Transl Med, 2015)", "key": {"NCI-H1650 [1]": {"tested_on": "NCI-H1650", "assay": "Antitumor activity against human NCI-H1650 cells xenografted in SCID-bg mouse assessed as maximum tumor growth inhibition at 25 mg/kg, po administered daily for 14 days relative to control", "type": "functional", "details": "NCI-H1650, 336 h, time 14 day, read-out: TGI", "procedure,_shortened": "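NCI-H1650 NSCLC xenografts, ten mice per group. Arms: vehicle; docetaxel iv once at 7.5 mg/kg; oral agent daily for 14 days at 25 mg/kg; and the two combined. TGImax = 100(1 − Tv/Cv) from mean volumes. TGD = 100(T/C − 1) from median times to reach 1 cm3.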"}, "MOLT-4": {"tested_on": "MOLT-4", "assay": "Induction of apoptosis in human MOLT-4 cells assessed as increase in annexin V positive cells upto 500 nM incubated for 24 hrs by Annexin V staining based analysis", "type": "functional, cell-based", "procedure,_shortened": "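Molt-4 cells were preincubated for 1 h with or without Z-VAD-fmk (75 μM), then treated for 24 h with increasing concentrations. Phosphatidylserine exposure was measured by annexin V staining. Values are the mean of triplicate experiments ± SD.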"}, "A549": {"tested_on": "A549", "assay": "Synergistic antitumor activity against 3 times passaged human A549 cells xenografted in po dosed SCID mouse assessed as maximum tumor growth inhibition in presence of docetaxel relative to control", "type": "functional", "procedure,_shortened": "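Xenografts dosed with oral inhibitor plus intravenous docetaxel. TGImax = 100(1 − Tv/Cv), from mean treated and control tumor volumes; TGD = 100(T/C − 1), from median times to reach 1 cm3. Group size 5 mice (NCI-H747, A549-FP3, EBC-1, OVCAR-5), 8 (NCI-H358), 10 (NCI-H1650).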"}, "MDA-MB-231 [2]": {"tested_on": "MDA-MB-231", "assay": "Synergistic antitumor activity against LC3 positive human MDA-MB-231 cells xenografted in SCID mouse assessed as maximum tumor growth inhibition at 25 mg/kg, po coadministered with docetaxel once daily for 14 days relative to control", "type": "functional", "details": "MDA-MB-231, 336 h, time 14 day, read-out: TGI", "procedure,_shortened": "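MDA-MB-231 LC3 metastatic breast cancer xenograft, 10 mice per group, with a vehicle control. Dosing: oral agent 25 mg/kg daily for 14 days; docetaxel 7.5 mg/kg iv once; combination gives both regimens. Mean tumor volumes tracked. TGImax = 100(1 − Tv/Cv) from mean treated vs control volumes. TGD = 100(T/C − 1) from median times to reach 1 cm3.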"}, "NCI-H358": {"tested_on": "NCI-H358", "assay": "Antitumor activity against human NCI-H358 cells xenografted in po dosed SCID mouse assessed as tumor growth delay relative to control", "type": "functional", "procedure,_shortened": "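Tumor volume-based endpoints. TGD = 100(T/C − 1), where T and C are the median times for the treated and control groups to reach 1 cm3. Groups were five mice for NCI-H747 and OVCAR-5 and eight for NCI-H358. Docetaxel was given intravenously and the test agent orally.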"}, "[3]": {"assay": "Toxicity in Sprague-Dawley rat assessed as inhibition of […] by measuring reduction in circulating platelets at 7 mg/kg, po administered daily for 5 days and measured on day 6 by microscopic analysis", "type": "organism-based", "details": "in vivo, 144 h, time 6 day", "procedure,_shortened": "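Male Sprague-Dawley rats, n = 10 per group: docetaxel 5 mg/kg i.v. once, or oral inhibitor daily for 5 days (30, 50 or 7 mg/kg depending on agent), alone or combined with docetaxel, against vehicles. Total neutrophil and platelet counts in blood collected on day 6; Tukey-Kramer test versus vehicle.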"}, "HCC1143 [4]": {"tested_on": "HCC1143", "assay": "Synergistic antiproliferative activity against human HCC1143 cells assessed as reduction in cell viability by measuring bliss sum score incubated for 72 hrs in presence of docetaxel by CellTiter-Glo cell vaibility assay", "type": "functional"}, "BT-549": {"tested_on": "BT-549", "assay": "Synergistic antiproliferative activity against human BT-549 cells assessed as reduction in cell viability by measuring bliss sum score incubated for 72 hrs in presence of docetaxel by CellTiter-Glo cell vaibility assay", "type": "functional"}, "ZR-75-30": {"tested_on": "ZR-75-30", "assay": "Antagonistic antiproliferative activity against human ZR-75-30 cells assessed as reduction in cell viability by measuring bliss sum score incubated for 72 hrs in presence of docetaxel by CellTiter-Glo cell vaibility assay", "type": "functional"}, "SK-BR-3 [5]": {"tested_on": "SK-BR-3", "assay": "Synergistic antiproliferative activity against human SK-BR-3 cells assessed as reduction in cell viability by measuring bliss sum score incubated for 72 hrs in presence of docetaxel by CellTiter-Glo cell vaibility assay", "type": "functional"}, "NCI-H460": {"tested_on": "NCI-H460", "assay": "Synergistic antiproliferative activity against human NCI-H460 cells assessed as reduction in cell viability by measuring bliss sum score incubated for 72 hrs in presence of docetaxel by CellTiter-Glo cell vaibility assay", "type": "functional"}, "HCC1806": {"tested_on": "HCC1806", "assay": "Synergistic antiproliferative activity against human HCC1806 cells assessed as reduction in cell viability by measuring bliss sum score incubated for 72 hrs in presence of docetaxel by CellTiter-Glo cell vaibility assay", "type": "functional"}, "SK-OV-3": {"tested_on": "SK-OV-3", "assay": "Synergistic antiproliferative activity against human SK-OV-3 cells assessed as reduction in cell viability by measuring bliss sum score incubated for 72 hrs in presence of docetaxel by CellTiter-Glo cell vaibility assay", "type": "functional"}, "OVCAR-8": {"tested_on": "OVCAR-8", "assay": "Synergistic antiproliferative activity against human OVCAR-8 cells assessed as reduction in cell viability by measuring bliss sum score incubated for 72 hrs in presence of docetaxel by CellTiter-Glo cell vaibility assay", "type": "functional"}, "NCI-H1650 [6]": {"tested_on": "NCI-H1650", "assay": "Synergistic antiproliferative activity against human NCI-H1650 cells assessed as reduction in cell viability by measuring bliss sum score incubated for 72 hrs in presence of docetaxel by CellTiter-Glo cell vaibility assay", "type": "functional"}, "NCI-H146": {"tested_on": "NCI-H146", "assay": "Induction of apoptosis in Bcl-xl dependent human NCI-H146 cells assessed as caspase 3/7 activation at 1 to 667 nM incubated for 4 hrs by immunoblot analysis", "type": "functional, cell-based", "details": "dose 1-667 nM", "procedure,_shortened": "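NCI-H146 cells were incubated with increasing concentrations for 4 h, and caspase-3/7 activation was measured. Values are the mean of triplicate experiments ± SD.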"}, "MDA-MB-436": {"tested_on": "MDA-MB-436", "assay": "Antagonistic antiproliferative activity against human MDA-MB-436 cells assessed as reduction in cell viability by measuring bliss sum score incubated for 72 hrs in presence of docetaxel by CellTiter-Glo cell vaibility assay", "type": "functional"}, "SK-BR-3 [7]": {"tested_on": "SK-BR-3", "assay": "Induction of apoptosis in human SK-BR-3 cells assessed as accumulation of cells with sub-G0-G1 DNA content at 1 uM incubated for 48 hrs in presence of docetaxel by flow cytometric analysis", "type": "functional, cell-based"}, "HCC1395": {"tested_on": "HCC1395", "assay": "Induction of apoptosis in human HCC1395 cells assessed as accumulation of cells with sub-G0-G1 DNA content at 1 uM incubated for 48 hrs in presence of docetaxel by flow cytometric analysis", "type": "functional, cell-based"}, "HCC38": {"tested_on": "HCC38", "assay": "Induction of apoptosis in human HCC38 cells assessed as accumulation of cells with sub-G0-G1 DNA content at 1 uM incubated for 48 hrs in presence of docetaxel by flow cytometric analysis", "type": "functional, cell-based"}, "MDA-MB-231 [8]": {"tested_on": "MDA-MB-231", "assay": "Induction of apoptosis in human MDA-MB-231 cells assessed as accumulation of cells with sub-G0-G1 DNA content at 1 uM incubated for 48 hrs in presence of docetaxel by flow cytometric analysis", "type": "functional, cell-based"}, "MCF7": {"tested_on": "MCF7", "assay": "Induction of apoptosis in human MCF7 cells expressing luciferase assessed as accumulation of cells with sub-G0-G1 DNA content at 1 uM incubated for 48 hrs in presence of docetaxel by flow cytometric analysis", "type": "functional, cell-based"}, "HCC1143 [9]": {"tested_on": "HCC1143", "assay": "Induction of apoptosis in human HCC1143 cells assessed as accumulation of cells with sub-G0-G1 DNA content at 1 uM incubated for 48 hrs in presence of docetaxel by flow cytometric analysis", "type": "functional, cell-based"}}, "note": "The source made the active and inactive calls. No cut-off for these calls is given here.", "data": [{"smiles": "Cc1c(-c2ccc(N3CCc4cccc(C(=O)Nc5nc6ccccc6s5)c4C3)nc2C(=O)O)cnn1CC12CC3CC(CC(C3)C1)C2", "values": [{"measurement": "inhibition in vivo at 25 mg/kg", "setting": "NCI-H1650 [1]", "result": 48, "unit": "%"}, {"measurement": "Activity", "setting": "MOLT-4", "result": "Active"}, {"measurement": "TGI", "setting": "A549", "result": 74, "unit": "%"}, {"measurement": "inhibition in vivo at 25 mg/kg", "setting": "MDA-MB-231 [2]", "result": 93, "unit": "%"}, {"measurement": "Activity", "setting": "NCI-H358", "result": 80, "unit": "%"}, {"measurement": "Activity", "setting": "[3]", "result": "Toxic"}]}, {"smiles": "CN(C)CC#Cc1ccc(OCCCc2sc(N3CCc4cccc(C(=O)Nc5nc6ccccc6s5)c4C3)nc2C(=O)O)c(F)c1", "note": "[A-1155463]", "values": [{"measurement": "Activity_index", "setting": "HCC1143 [4]", "result": 195}, {"measurement": "Activity_index", "setting": "BT-549", "result": 117}, {"measurement": "Activity_index", "setting": "ZR-75-30", "result": -265}, {"measurement": "Activity_index", "setting": "SK-BR-3 [5]", "result": 101}, {"measurement": "Activity_index", "setting": "NCI-H460", "result": 105}, {"measurement": "Activity_index", "setting": "HCC1806", "result": 224}, {"measurement": "Activity_index", "setting": "SK-OV-3", "result": 747}, {"measurement": "Activity_index", "setting": "OVCAR-8", "result": 159}, {"measurement": "Activity_index", "setting": "NCI-H1650 [6]", "result": 312}, {"measurement": "Activity", "setting": "NCI-H146", "result": "Active"}, {"measurement": "Activity_index", "setting": "MDA-MB-436", "result": -96}]}, {"smiles": "CC1(C)CCC(c2ccc(Cl)cc2)=C(CN2CCN(c3ccc(C(=O)NS(=O)(=O)c4ccc(N[C@H](CCN5CCOCC5)CSc5ccccc5)c(S(=O)(=O)C(F)(F)F)c4)cc3)CC2)C1", "note": "[NAVITOCLAX]", "values": [{"measurement": "Activity", "setting": "SK-BR-3 [7]", "result": "Active"}, {"measurement": "Activity", "setting": "HCC1395", "result": "Active"}, {"measurement": "Activity", "setting": "HCC38", "result": "Active"}, {"measurement": "Activity", "setting": "MDA-MB-231 [8]", "result": "Active"}, {"measurement": "Activity", "setting": "MCF7", "result": "Active"}, {"measurement": "Activity", "setting": "HCC1143 [9]", "result": "Active"}]}]}
